According to ChEMBL document CHEMBL1926562, “Design, synthesis and biological activity of sphingosine kinase 2 selective inhibitors” (Bioorg Med Chem, 2012):
Calls of active or inactive are those of the source. No cut-off for these calls is given here.

Biological target: T1, Sphingosine kinase 1 (Homo sapiens, UniProt Q9NYA1)
Test: Inhibition of human SphK1 expressed in baculovirus infected Sf9 insect cells assessed as remaining activity using sphingosine and [gamma-(32)P]-ATP as substrate at 100 uM by scintillation proximity counting
Outline: (§1)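 Enzyme source: supernatant (10,000×g) of homogenized Sf9 cells infected with recombinant virus for 72 h, 2-3 μg protein per reaction. Sphingosine substrate at 10 μM for SphK1 and 5 μM for SphK2. Initial screen used inhibitor at 100 μM, with some compounds at 10 μM. Read-out is percent of remaining kinase activity, averaged over three experiments.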

T1 sequence (Q9NYA1 whole entry): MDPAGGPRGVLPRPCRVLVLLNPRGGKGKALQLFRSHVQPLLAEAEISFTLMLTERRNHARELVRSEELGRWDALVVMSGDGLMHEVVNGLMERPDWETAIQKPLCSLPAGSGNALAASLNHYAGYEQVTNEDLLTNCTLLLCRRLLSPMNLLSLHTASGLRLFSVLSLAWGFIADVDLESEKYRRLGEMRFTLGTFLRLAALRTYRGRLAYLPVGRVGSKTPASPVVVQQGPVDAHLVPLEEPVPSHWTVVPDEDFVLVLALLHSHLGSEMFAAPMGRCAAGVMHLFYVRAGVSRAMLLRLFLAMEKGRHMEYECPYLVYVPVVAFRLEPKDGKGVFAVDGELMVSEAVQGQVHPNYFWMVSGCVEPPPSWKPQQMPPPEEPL

| Activity | SMILES |
| --- | --- |
| 100% | CCCCCCCCc1ccc([C@H]2CC[C@@H](NCCCC)CC2)cc1 |
| 83.9% | CCCCCCCCc1ccc([C@H]2CC[C@@H](N(C)C)CC2)cc1 |
| 113% | CCCCCCCCc1ccc([C@H]2CC[C@@H](NC3CC3)CC2)cc1 |
| 69.8% | CCCCCCCCc1ccc([C@H]2CC[C@@H](NC)CC2)cc1 |
| 75.6% | CCCCCCCCc1ccc([C@H]2CC[C@@H](NCCC)CC2)cc1 |
| 91.8% | C=CCN[C@H]1CC[C@@H](c2ccc(CCCCCCCC)cc2)CC1 |
| 100% | C#CCN[C@H]1CC[C@@H](c2ccc(CCCCCCCC)cc2)CC1 |
| 90% | CCCCCCCCc1ccc([C@H]2CC[C@@H](NC(C)C)CC2)cc1 |
| 15.7% | CCCCCCCCc1ccc([C@H]2CC[C@H](NC)CC2)cc1 |
| 15.8% | CCCCCCCCc1ccc([C@H]2CC[C@H](NCCC)CC2)cc1 |
| 65.8% | CCCCCCCCc1ccc([C@H]2CC[C@@H]([N+](C)(C)C)CC2)cc1 |
| 46.3% | CCCCCCCCc1ccc([C@H]2CC[C@H](N(C)C)CC2)cc1 |

The next lines start with the compound.

| SMILES | Activity |
| --- | --- |
| CCCCCCCCc1ccc(C2CCC(=NO)CC2)cc1 (centres undefined) | 130% |
| CCCCCCCCc1ccc(C2CCC(O)(C[N+](=O)[O-])CC2)cc1 (centres undefined) | 100% |
| CCCCCCCCc1ccc([C@H]2CC[C@H](NCc3ccccc3)CC2)cc1 | 83.9% |
| CCCCCCCCc1ccc([C@H]2CC[C@H](NCc3ccncc3)CC2)cc1 | 33% |
| CCCCCCCCc1ccc([C@H]2CC[C@@H]([N+](C)(C)CCC)CC2)cc1 | 25.1% |
| CCCCCCCCc1ccc([C@H]2CC[C@H]([N+](C)(C)Cc3ccccc3)CC2)cc1 | 25.7% |
| CCCCCCCCc1ccc([C@H]2CC[C@@H](N(C)C(C)C)CC2)cc1 | 113% |
| CCCCCCCCc1ccc([C@H]2CC[C@H]([N+](C)(C)C(C)C)CC2)cc1 | 49.1% |
| CCCCCCCCc1ccc([C@H]2CC[C@H]([N+](C)(C)CCO)CC2)cc1 | 10.5% |

Biological target: T2, Sphingosine kinase 2 (Mus musculus) (UniProt Q9JIA7)
T2 sequence (whole entry): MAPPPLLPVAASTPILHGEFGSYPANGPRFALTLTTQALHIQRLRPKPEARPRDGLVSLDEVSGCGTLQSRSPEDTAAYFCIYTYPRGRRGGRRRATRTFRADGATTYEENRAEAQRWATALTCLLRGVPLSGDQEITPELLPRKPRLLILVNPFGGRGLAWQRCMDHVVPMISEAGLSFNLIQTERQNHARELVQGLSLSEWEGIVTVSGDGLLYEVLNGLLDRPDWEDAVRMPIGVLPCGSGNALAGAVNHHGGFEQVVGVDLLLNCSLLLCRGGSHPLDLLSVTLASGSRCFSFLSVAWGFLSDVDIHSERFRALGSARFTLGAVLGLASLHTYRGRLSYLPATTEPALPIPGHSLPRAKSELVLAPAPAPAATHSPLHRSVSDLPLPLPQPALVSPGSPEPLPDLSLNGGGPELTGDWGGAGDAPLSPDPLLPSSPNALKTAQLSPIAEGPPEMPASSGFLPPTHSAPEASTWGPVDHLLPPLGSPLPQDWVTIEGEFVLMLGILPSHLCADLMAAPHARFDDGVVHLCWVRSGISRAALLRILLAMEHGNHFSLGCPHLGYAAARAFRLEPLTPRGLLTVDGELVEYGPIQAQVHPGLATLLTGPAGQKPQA
Test: Inhibition of mouse SphK2 expressed in baculovirus infected Sf9 insect cells assessed as remaining activity using sphingosine and [gamma-(32)P]-ATP at 100 uM by scintillation proximity counting
Outline: as §1

| Activity | SMILES |
| --- | --- |
| 60.6% | CCCCCCCCc1ccc([C@H]2CC[C@@H](NCCCC)CC2)cc1 |
| 50.8% | CCCCCCCCc1ccc([C@H]2CC[C@@H](N(C)C)CC2)cc1 |
| 116% | CCCCCCCCc1ccc([C@H]2CC[C@@H](NC3CC3)CC2)cc1 |
| 5.4% | CCCCCCCCc1ccc([C@H]2CC[C@@H](NC)CC2)cc1 |
| 18.3% | CCCCCCCCc1ccc([C@H]2CC[C@@H](NCCC)CC2)cc1 |
| 100% | C=CCN[C@H]1CC[C@@H](c2ccc(CCCCCCCC)cc2)CC1 |
| 101% | C#CCN[C@H]1CC[C@@H](c2ccc(CCCCCCCC)cc2)CC1 |
| 16.5% | CCCCCCCCc1ccc([C@H]2CC[C@@H](NC(C)C)CC2)cc1 |
| 7.7% | CCCCCCCCc1ccc([C@H]2CC[C@H](NC)CC2)cc1 |
| 5.5% | CCCCCCCCc1ccc([C@H]2CC[C@H](NCCC)CC2)cc1 |
| 8.3% | CCCCCCCCc1ccc([C@H]2CC[C@@H]([N+](C)(C)C)CC2)cc1 |
| 9% | CCCCCCCCc1ccc([C@H]2CC[C@H](N(C)C)CC2)cc1 |

Second part, the compound before the results:

| SMILES | Activity |
| --- | --- |
| CCCCCCCCc1ccc(C2CCC(=NO)CC2)cc1 (centres undefined) | 56.5% |
| CCCCCCCCc1ccc(C2CCC(O)(C[N+](=O)[O-])CC2)cc1 (centres undefined) | 52.7% |
| CCCCCCCCc1ccc([C@H]2CC[C@H](NCc3ccccc3)CC2)cc1 | 53.3% |
| CCCCCCCCc1ccc([C@H]2CC[C@H](NCc3ccncc3)CC2)cc1 | 23% |
| CCCCCCCCc1ccc([C@H]2CC[C@@H]([N+](C)(C)CCC)CC2)cc1 | 3.2% |
| CCCCCCCCc1ccc([C@H]2CC[C@H]([N+](C)(C)Cc3ccccc3)CC2)cc1 | 8.3% |
| CCCCCCCCc1ccc([C@H]2CC[C@@H](N(C)C(C)C)CC2)cc1 | 101% |
| CCCCCCCCc1ccc([C@H]2CC[C@H]([N+](C)(C)C(C)C)CC2)cc1 | 11.5% |
| CCCCCCCCc1ccc([C@H]2CC[C@H]([N+](C)(C)CCO)CC2)cc1 | 3% |

Biological target: T1, Sphingosine kinase 1
Test: Inhibition of human SphK1 expressed in baculovirus infected Sf9 insect cells using sphingosine and [gamma-(32)P]-ATP by scintillation proximity assay
Outline: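 Ki calculated as Ki = [I]/(K′m/Km – 1), using a sphingosine Km of 10 μM for SphK1 and 5 μM for SphK2. Enzyme came from infected Sf9 cell extract (10,000×g supernatant, 2-3 μg protein).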

| Ki | SMILES |
| --- | --- |
| > 100 µM | CCCCCCCCc1ccc([C@H]2CC[C@@H](NC)CC2)cc1 |
| 40 µM | CCCCCCCCc1ccc([C@H]2CC[C@H](N(C)C)CC2)cc1 |

Second part, the compound before the results:

| SMILES | Ki |
| --- | --- |
| CCCCCCCCc1ccc([C@H]2CC[C@H]([N+](C)(C)C(C)C)CC2)cc1 | > 100 µM |
| CCCCCCCCc1ccc([C@H]2CC[C@H]([N+](C)(C)CCO)CC2)cc1 | 70 µM |

Biological target: T3, Sphingosine kinase 2 (Mus musculus, UniProt Q9JIA7)
T3 sequence (Q9JIA7 whole entry): T2 sequence (whole entry)
Test: Inhibition of mouse SphK2 expressed in baculovirus infected Sf9 insect cells using sphingosine and [gamma-(32)P]-ATP by scintillation proximity assay

| Ki | SMILES |
| --- | --- |
| 40 µM | CCCCCCCCc1ccc([C@H]2CC[C@@H](NC)CC2)cc1 |
| 27 µM | CCCCCCCCc1ccc([C@H]2CC[C@H](N(C)C)CC2)cc1 |

Continued, compound first:

| SMILES | Ki |
| --- | --- |
| CCCCCCCCc1ccc([C@H]2CC[C@H]([N+](C)(C)C(C)C)CC2)cc1 | 33 µM |
| CCCCCCCCc1ccc([C@H]2CC[C@H]([N+](C)(C)CCO)CC2)cc1 | 14 µM |

Biological target: T2, Sphingosine kinase 2 (Mus musculus)
Test: Inhibition of mouse SphK2 expressed in baculovirus infected Sf9 insect cells using sphingosine and [gamma-(32)P]-ATP at 10 uM by scintillation proximity counting
Outline: as §1

| inhibition | SMILES |
| --- | --- |
| Active | CCCCCCCCc1ccc([C@H]2CC[C@@H]([N+](C)(C)CCC)CC2)cc1 |
| Active | CCCCCCCCc1ccc([C@H]2CC[C@@H]([N+](C)(C)C)CC2)cc1 |

System: not listed separately
Test: Selectivity ratio of Ki/Km for human SphK1 to Ki/Km for mouse SphK2
Outline: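 Selectivity calculated as (Ki/Km)SphK1 divided by (Ki/Km)SphK2, with sphingosine Km taken as 10 μM for SphK1 and 5 μM for SphK2.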

| Selectivity ratio | SMILES |
| --- | --- |
| 2.5 | CCCCCCCCc1ccc([C@H]2CC[C@H]([N+](C)(C)CCO)CC2)cc1 |
| 0.74 | CCCCCCCCc1ccc([C@H]2CC[C@H](N(C)C)CC2)cc1 |
